Source: ChEMBL document CHEMBL1131156, “Studies on selectin blockers. 7. Structure-activity relationships of sialyl Lewis X mimetics based on modified Ser-Glu dipeptides” (J Med Chem, 1998)

Assays:
E-selectin = biological target: T1, E-selectin (Homo sapiens, UniProt P16581); assay: Displacement of sialyl Lewis X (sLex) from selectin E
T1 sequence (P16581 whole entry): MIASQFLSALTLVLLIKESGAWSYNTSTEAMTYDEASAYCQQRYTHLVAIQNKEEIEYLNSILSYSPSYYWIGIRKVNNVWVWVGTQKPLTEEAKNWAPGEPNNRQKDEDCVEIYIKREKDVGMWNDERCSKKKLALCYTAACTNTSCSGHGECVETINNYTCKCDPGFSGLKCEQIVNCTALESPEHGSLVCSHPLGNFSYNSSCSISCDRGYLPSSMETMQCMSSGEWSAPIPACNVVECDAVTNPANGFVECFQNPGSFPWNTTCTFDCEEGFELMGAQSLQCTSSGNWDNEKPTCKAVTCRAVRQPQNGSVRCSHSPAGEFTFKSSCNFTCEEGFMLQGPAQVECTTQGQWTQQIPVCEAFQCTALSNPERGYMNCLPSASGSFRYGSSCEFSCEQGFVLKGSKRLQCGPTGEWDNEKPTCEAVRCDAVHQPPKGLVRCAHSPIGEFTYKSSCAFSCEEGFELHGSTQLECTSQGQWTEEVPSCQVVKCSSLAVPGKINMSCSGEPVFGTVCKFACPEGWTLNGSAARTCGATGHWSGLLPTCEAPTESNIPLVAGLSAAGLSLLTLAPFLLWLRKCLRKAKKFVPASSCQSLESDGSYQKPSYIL

P-selectin [1] = biological target: T2, P-selectin (Homo sapiens, UniProt P16109); assay: Inhibition of Selectin P binding
T2 sequence (P16109 whole entry): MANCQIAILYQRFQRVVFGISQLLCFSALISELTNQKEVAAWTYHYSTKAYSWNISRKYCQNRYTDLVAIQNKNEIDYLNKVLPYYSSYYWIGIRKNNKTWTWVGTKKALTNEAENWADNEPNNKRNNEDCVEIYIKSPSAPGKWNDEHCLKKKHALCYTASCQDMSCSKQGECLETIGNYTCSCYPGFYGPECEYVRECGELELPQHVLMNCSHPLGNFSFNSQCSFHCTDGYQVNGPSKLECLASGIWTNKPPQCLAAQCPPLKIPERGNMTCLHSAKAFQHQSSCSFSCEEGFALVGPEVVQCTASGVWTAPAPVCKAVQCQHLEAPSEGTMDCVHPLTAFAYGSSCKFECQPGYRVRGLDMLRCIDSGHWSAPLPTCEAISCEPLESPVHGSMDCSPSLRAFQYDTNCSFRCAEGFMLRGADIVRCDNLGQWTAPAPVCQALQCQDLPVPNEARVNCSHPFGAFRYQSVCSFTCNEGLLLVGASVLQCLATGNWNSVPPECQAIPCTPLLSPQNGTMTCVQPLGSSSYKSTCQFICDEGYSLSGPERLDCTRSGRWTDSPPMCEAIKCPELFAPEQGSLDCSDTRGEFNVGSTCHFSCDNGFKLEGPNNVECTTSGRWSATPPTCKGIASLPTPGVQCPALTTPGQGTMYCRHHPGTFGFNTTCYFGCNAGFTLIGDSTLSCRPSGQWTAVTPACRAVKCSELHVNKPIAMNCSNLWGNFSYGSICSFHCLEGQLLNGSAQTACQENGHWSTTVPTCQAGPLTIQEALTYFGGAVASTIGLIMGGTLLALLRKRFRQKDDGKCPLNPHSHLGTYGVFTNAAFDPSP
In short: (§1)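 Wells coated with sLeX pentasaccharide ceramide analogue (100 pmol/well, dried from 1:1 methanol/water), blocked with 5% BSA-1 mM CaCl2/50 mM imidazole (pH 7.2) 1 h RT. Selectin-Ig fusion was precomplexed 30 min RT with biotinylated goat F(ab')2 anti-human IgG/streptavidin-alkaline phosphatase. Compounds (DMSO stock 10 mM; […]) were incubated with complex 30 min RT, then in wells 45 min at 37 °C. Detection used p-nitrophenyl phosphate in diethanolamine, pH 9.8.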

L-selectin = biological target: T3, L-selectin (Homo sapiens, UniProt P14151); assay: Inhibition of Selectin L binding; in short: as §1
T3 sequence (P14151 whole entry): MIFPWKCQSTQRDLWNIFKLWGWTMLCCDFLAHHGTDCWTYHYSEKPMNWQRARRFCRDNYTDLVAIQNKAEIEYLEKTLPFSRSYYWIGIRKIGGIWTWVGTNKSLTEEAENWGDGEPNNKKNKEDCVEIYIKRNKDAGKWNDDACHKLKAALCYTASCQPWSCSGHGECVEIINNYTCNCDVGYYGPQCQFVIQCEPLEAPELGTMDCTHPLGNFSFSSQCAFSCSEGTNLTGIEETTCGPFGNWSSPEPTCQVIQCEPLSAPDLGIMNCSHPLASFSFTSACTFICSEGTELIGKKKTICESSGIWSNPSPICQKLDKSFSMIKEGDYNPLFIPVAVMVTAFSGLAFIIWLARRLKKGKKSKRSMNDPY

P-selectin [2] = biological target: T2, P-selectin; assay: The compound was tested for the concentration to inhibit 50% of Selectin P by blocking its activity; range is 250-500

| SMILES | IC50 (E-selectin) | IC50 (P-selectin [1]) | IC50 (L-selectin) | IC50 (P-selectin [2]) |
| --- | --- | --- | --- | --- |
| CCCCCCCCCCCCCCC(CCCCCCCCCCCCCC)C(=O)N[C@H](COC1OC(C)C(O)C(O)C1O)C(=O)NC(CC(=O)O)C(=O)NC (stereo partly specified) | > 500 µM | 3.6 µM | 3.8 µM |  |
| CCCCCCCCCCCCCCCC(=O)N[C@H](COC1OC(C)C(O)C(O)C1O)C(=O)NC(CCC(=O)O)C(=O)NC (stereo partly specified) | > 500 µM |  | 200 µM | 250 µM |
| CCCCCCCCCCCCCCC(CCCCCCCCCCCCCC)C(=O)N[C@H](CO[C@H]1O[C@H](CO)[C@@H](O)[C@@H](O)[C@@H]1O)C(=O)N[C@@H](CCC(=O)O)C(=O)NC | 3.5 µM | 0.45 µM | 4 µM |  |
| CCCCCCCCCCCC(CCCCCCCCCCC)C(=O)N[C@H](COC1OC(C)C(O)C(O)C1O)C(=O)NC(CCC(=O)O)C(=O)NC (stereo partly specified) | 160 µM | 15 µM | 12 µM |  |
| CCCCCCCCCCCCCCC(CCCCCCCCCCCCCC)C(=O)N[C@H](COC1OC(C)C(O)C(O)C1O)C(=O)N[C@@H](CCC(=O)OC)C(=O)NC (stereo partly specified) | > 500 µM | 37 µM | > 500 µM |  |
| CCCCCCCCCCCCCCC(CCCCCCCCCCCCCC)C(=O)N[C@H](COC1OC(C)C(O)C(O)C1O)C(=O)NC(CCC(=O)O)C(=O)OC (stereo partly specified) | > 500 µM | 1.6 µM | 2.4 µM |  |
| CCCCCCCCCCCCCCC(CCCCCCCCCCCCCC)C(=O)N[C@@H](CO[C@H]1O[C@H](CO)[C@@H](O)[C@@H](O)[C@@H]1O)C(=O)N[C@H](CCC(=O)O)C(=O)NC (stereo in doubt; 5b) | 16 µM | 0.42 µM | 3.1 µM |  |
| CCCCCCCCCCCCCCC(CCCCCCCCCCCCCC)C(=O)N[C@@H](CO[C@H]1O[C@H](CO)[C@@H](O)[C@@H](O)[C@@H]1O)C(=O)N[C@H](CCC(=O)O)C(=O)NC (stereo in doubt; 5c) | > 1000 µM | 0.68 µM | 4.2 µM |  |
| CCCCCCCCCCCCCCC(CCCCCCCCCCCCCC)C(=O)N[C@@H](CO[C@H]1O[C@H](CO)[C@@H](O)[C@@H](O)[C@@H]1O)C(=O)N[C@H](CCC(=O)O)C(=O)NC (stereo in doubt; 5d) | > 1000 µM | 0.38 µM | 4.4 µM |  |
| CC(=O)N[C@H]1[C@H]([C@H](O)[C@H](O)CO)O[C@@](O[C@H]2[C@@H](O)[C@@H](CO)O[C@@H](O[C@@H]([C@H](O[C@@H]3O[C@@H](C)[C@@H](O)[C@@H](O)[C@@H]3O)[C@H](C=O)NC(C)=O)[C@H](O)CO)[C@@H]2O)(C(=O)O)C[C@@H]1O [SIALYL LEWIS X] |  | > 1000 µM | > 1000 µM |  |

Other lines, results leading:

| IC50 (E-selectin) | IC50 (P-selectin [1]) | IC50 (L-selectin) | IC50 (P-selectin [2]) | SMILES |
| --- | --- | --- | --- | --- |
| > 1000 µM | 0.6 µM | 1.8 µM |  | CCCCCCCCCCCCCCC(CCCCCCCCCCCCCC)C(=O)N[C@@H](CO[C@H]1O[C@@H](C)[C@@H](O)[C@H](O)[C@@H]1O)C(=O)N[C@@H](CCC(=O)O)C(=O)NC |
| > 100 µM | 0.3 µM | 1.6 µM |  | CCCCCCCCCCCCCCC(CCCCCCCCCCCCCC)C(=O)N[C@H](CO[C@H]1O[C@@H](C)[C@@H](O)[C@H](O)[C@@H]1O)C(=O)N[C@@H](CCC(=O)O)C(=O)NC |
| > 1000 µM | 0.3 µM | 0.7 µM |  | CCCCCCCCCCCCCCC(CCCCCCCCCCCCCC)C(=O)N[C@H](CO[C@H]1O[C@@H](C)[C@@H](O)[C@H](O)[C@@H]1O)C(=O)N[C@H](CCC(=O)O)C(=O)NC |
| > 100 µM | 0.3 µM | 0.8 µM |  | CCCCCCCCCCCCCCC(CCCCCCCCCCCCCC)C(=O)N[C@@H](CO[C@H]1O[C@@H](C)[C@@H](O)[C@H](O)[C@@H]1O)C(=O)N[C@H](CCC(=O)O)C(=O)NC |
